The text below walks through data of ChEMBL document CHEMBL2417361, “Investigation of acyclic uridine amide and 5'-amido nucleoside analogues as potential inhibitors of the Plasmodium falciparum dUTPase” (Bioorg Med Chem, 2013).

One may read the Ki as the equilibrium dissociation constant of an inhibitor or competing ligand from its target. For orientation: EC50 means the concentration at which the effect is half-maximal.

Data set [1] is described as follows: Selectivity index, ratio of EC50 for rat L6 cells to EC50 for Plasmodium falciparum K1. It is filed as toxicity, cell-based. The conditions noted are these: read-out: Ratio EC50.
The nature of data set [2]: Inhibition of recombinant Plasmodium falciparum dUTPase expressed in Escherichia coli BL21 (DE3) using dUTP as substrate by spectrophotometric analysis. The method, boiled down:
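Recombinant enzyme from IPTG-induced E. coli BL21(DE3), purified by phosphocellulose and gel filtration to ≥96% purity, stored in 10 mM bicine/5 mM MgCl2 pH 8. Stopped-flow mixing of 30 nM PfdUTPase with 50 µM dUTP, 5 mM MgCl2, 1 mg/mL BSA and 100 mM KCl. Proton release tracked with cresol red/bicine (pH 8) at 573 nm. Vmax and KMapp fitted by integrated Michaelis–Menten equation.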

The target of data set [3] is T1, Deoxyuridine 5'-triphosphate nucleotidohydrolase, mitochondrial (Homo sapiens, UniProt P33316).
T1 sequence (P33316 whole entry): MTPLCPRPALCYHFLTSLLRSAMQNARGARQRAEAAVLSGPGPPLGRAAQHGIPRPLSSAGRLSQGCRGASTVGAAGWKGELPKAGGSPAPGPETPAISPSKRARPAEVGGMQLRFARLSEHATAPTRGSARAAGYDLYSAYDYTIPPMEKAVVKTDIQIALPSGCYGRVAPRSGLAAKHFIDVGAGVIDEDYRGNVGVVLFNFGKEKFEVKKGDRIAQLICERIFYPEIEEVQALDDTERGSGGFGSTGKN
The data set is described as follows: Inhibition of recombinant human dUTPase expressed in Escherichia coli BL21 (DE3) using dUTP as substrate by spectrophotometric analysis. An outline of the steps: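 Human enzyme expressed in IPTG-induced E. coli BL21(DE3) and purified like the parasite enzyme (phosphocellulose, then gel filtration, ≥96% pure). Hydrolysis after rapid mixing was read as proton release using a cresol red/bicine indicator pair (pH 8, 573 nm), with absorbance change kept within 0.1 units. Vmax and KMapp were fitted to the integrated Michaelis–Menten equation.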

For the next data set, the system named is L6. Description: Cytotoxicity against rat L6 cells after 72 hrs by Alamar Blue assay. It is filed as cell-based. As to conditions: L6, 72 h. The method, boiled down: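 Rat skeletal myoblast L6 line, with podophyllotoxin as control. EC50 is the mean of two independent assays.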
The next data set deals with Plasmodium falciparum. Description: Antiparasitic activity against chloroquine/pyrimethamine-resistant Plasmodium falciparum K1 infected in erythrocytes assessed as parasite growth inhibition after 48 hrs by [3H]-hypoxanthine incorporation assay. It is filed as functional, organism-based.
The nature of data set [4]: Selectivity index, ratio of Ki for human dUTPase to Ki for recombinant Plasmodium falciparum dUTPase.

Consider `O=c1ccn(CCCOC(c2ccccc2)(c2ccccc2)c2ccccc2)c(=O)[nH]1`, for which the selectivity ratio in data set [1] turned out to be 5.
In the case of `O=c1ccn(CCCCNC(c2ccccc2)(c2ccccc2)c2ccccc2)c(=O)[nH]1`, the selectivity ratio in data set [1] turned out to be 9.
As for `O=c1ccn([C@H]2C[C@H](O)[C@@H](CNC(c3ccccc3)(c3ccccc3)c3ccccc3)O2)c(=O)[nH]1`, the Ki in data set [2] was 0.2 µM.
For the compound `O=C(CCCn1ccc(=O)[nH]c1=O)NC(c1ccccc1)c1ccccc1`, the inhibition constant (Ki) in data set [3] amounted to 1000 µM.
In the case of `O=c1ccn(CCCCOC(c2ccccc2)c2ccccc2)c(=O)[nH]1`, the values for the half-maximal effective concentration (EC50) in the data set with L6 and in the data set on Plasmodium falciparum were 104 µM and 14 µM, respectively. The selectivity ratio in data set [1] was determined as 7. For the same compound, the inhibition constant (Ki) came to 49 µM in data set [3] and 0.5 µM in data set [2].
On to `O=c1ccn(CCCNC(c2ccccc2)c2ccccc2)c(=O)[nH]1`, for which the 50% effective concentration (EC50) is 269 µM in the data set with L6 and 5.5 µM in the data set on Plasmodium falciparum. In addition, the selectivity ratio in data set [1] turned out to be 49. For the same compound, the Ki worked out at 10 µM in data set [3] and 5.7 µM in data set [2].
As to `O=c1ccn(CCCCCCNC(c2ccccc2)(c2ccccc2)c2ccccc2)c(=O)[nH]1`, the selectivity ratio in data set [1] turned out to be 36.
Regarding `O=c1ccn(CCCCNC(c2ccccc2)c2ccccc2)c(=O)[nH]1`, the 50% effective concentration (EC50) in the data set on L6 was 99 µM; in the data set on Plasmodium falciparum, 2.6 µM. Further, the selectivity ratio in data set [1] stood at 38. Moreover, the results for the Ki in data set [3] and in data set [2] were 63 µM and 5.7 µM, respectively.
`O=c1ccn([C@H]2C[C@H](O)[C@@H](CNC(c3ccccc3)c3ccccc3)O2)c(=O)[nH]1`: the values for the EC50 in the data set with L6 and in the data set with Plasmodium falciparum were more than 229 µM and 12 µM, respectively. In data set [1], the selectivity ratio is more than 20. Further, the results for the Ki in data set [3] and in data set [2] were more than 100 µM and 0.2 µM, respectively.
Consider `O=C(O)CCCn1ccc(=O)[nH]c1=O`, for which, in data set [4], the Ratio Ki is 400. Moreover, the Ki is 1000 µM in data set [3] and more than 100 µM in data set [2].
Turning to `O=c1ccn(CCCCCCOC(c2ccccc2)(c2ccccc2)c2ccccc2)c(=O)[nH]1`, the selectivity ratio in data set [1] was determined as 19.
On to `O=C(NCCCn1ccc(=O)[nH]c1=O)C(c1ccccc1)(c1ccccc1)c1ccccc1`, for which, in data set [3], the inhibition constant Ki worked out at 1000 µM.
For `O=C(c1ccccc1)n1c(=O)ccn(CCCNC(=O)C(c2ccccc2)(c2ccccc2)c2ccccc2)c1=O`, the Ratio Ki in data set [4] was 56. For the same compound, the values for the Ki in data set [3] and in data set [2] were 1000 µM and more than 100 µM, respectively.
For `O=C(NCCCO)C(c1ccccc1)(c1ccccc1)c1ccccc1`, in data set [4], the Ratio Ki amounted to 1.
On to `O=C(CCCn1ccc(=O)[nH]c1=O)NC(c1ccccc1)(c1ccccc1)c1ccccc1`, for which the Ki in data set [3] was found to be 1000 µM.
As for `O=C(NCCCO)C(c1ccccc1)c1ccccc1`, in data set [4], the Ratio Ki was determined as 13. Also, the inhibition constant Ki is 1000 µM in data set [3] and more than 100 µM in data set [2].
